The full list was thinned out, with hits kept by preference.
Pf gametocyte: inhibitors of late stage P. falciparum gametocyte viability. P. falciparum stage V gametocytes, ATP luminescence, 24 h. 150,000 tested, 0.065% active. inhibition, % at 10.9 µM;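 active means inhibition above the mean plus 3 SD of compounds within the control limits, set per campaign, cut at about 38% in these data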;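 further: 0% = DMSO wells and 100% = medium only without gametocytes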
ROMK mod: modulators of human ROMK potassium channel; 130,000 tested, 2% active; Tet-inducible ROMK, thallium flux fluorescence; actives lie on both sides; P48048; B-score at 10 µM;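 active means signal ratio slope over the read window, or its plate-corrected B-score, at least 3 SD from the plate mean, either direction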;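 further: B-score of the F/F0 ratio slope over 7 to 12 s after thallium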
Target sequence (P48048 whole entry, looked up): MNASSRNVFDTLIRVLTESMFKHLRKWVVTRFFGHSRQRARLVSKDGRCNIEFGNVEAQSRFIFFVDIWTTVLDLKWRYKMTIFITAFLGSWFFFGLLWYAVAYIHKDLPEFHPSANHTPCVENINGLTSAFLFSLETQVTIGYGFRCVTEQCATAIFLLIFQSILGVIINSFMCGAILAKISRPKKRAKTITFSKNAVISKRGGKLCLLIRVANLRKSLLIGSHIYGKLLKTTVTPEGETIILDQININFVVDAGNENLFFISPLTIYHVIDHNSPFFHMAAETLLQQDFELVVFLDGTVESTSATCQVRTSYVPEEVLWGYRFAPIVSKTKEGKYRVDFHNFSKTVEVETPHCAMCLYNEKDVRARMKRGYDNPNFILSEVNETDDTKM
Biofilm kill mix: mixture kills Candida albicans biofilm cells | C. albicans biofilm persisters + clotrimazole, fluorescence viability; primary screen in compound mixtures of four per well | inhibition, % at 7.6 µM | AID 1242 | 120,000 tested, 0.02% active;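 active means inhibition above 30.3% in the primary screen of four-compound pools, then above 30% when the compound was retested; inconclusive means passed the primary limit but could not be retested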;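 further: compounds exposed to preformed 24 h biofilms for 48 h; 0% = untreated biofilm control and 100% = clotrimazole plus chlorhexidine kill blank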
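Probe or stimulus – Clotrimazole 50 µg/mL co-treatment · System – C. albicans biofilms · Schedule – 24 h biofilm formation, then 48 h compound exposure, 37 °C · Evaluation – percent inhibition of biofilm viability · Technique – 2-h Alamar Blue fluorescence, 535/590 nm excitation/emission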
ROMK hit retest: retested hit modulating human ROMK potassium channel. ROMK thallium flux, fluorescence ratio; active compounds read low. 3,000 tested, 54% active. normalized thallium flux (F/F0 slope) at 10 µM. shares compounds with ROMK mod;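 active means Flux at 10 µM at least 3 SD below or above vehicle control mean in one or both replicates; inconclusive means no clear call, values can overlap the other calls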
Active calls of the source: *; ? = inconclusive; / = no result given.

SMILES	Pf gametocyte	ROMK mod	Biofilm kill mix	ROMK hit retest
CC(=O)Nc1ccc(OCCOc2ccc(/C=C3/C(=N)N4C=CSC4=NC3=O)cc2)cc1	12.9	4.12*	13.5	?
O=C(N/C(=C\c1ccco1)C(=O)N1CCOCC1)c1ccco1	17.9	/	5.6	/
CCC(C)Oc1ccccc1C1CC(=O)NC2=C1C(=O)CCC2 (centres undefined)	-17.2	2.77*	/	0.0925
O=[N+]([O-])c1ccc(CSc2nnc(Cc3ccccc3)n2-c2ccc(F)cc2)cc1	13.1	-1.96	-2.5	/
O=C(Nc1cccc(-c2cn3cccnc3n2)c1)c1ccc2c(c1)OCO2	-11.6	/	/	0.0795
O=c1c2ccccc2nc(-c2ccc(Cl)cc2Cl)n1O	-24.9	0.58	24.6	/
O=C1CCC([N+](=O)[O-])C(C2CC=CCC2)N1 (centres undefined)	-0.4	/	/	/
OCCOCCNc1ncnc2sc(-c3ccccc3)cc12	/	-1.81*	/	0.064*
COc1ccccc1NS(=O)(=O)c1cccc(N=C2N=C(N)c3ccccc32)c1	6.5	/	14.8	0.0814
c1coc(CNc2ncnc3sc4c(c23)CCCCC4)c1	/	/	/	0.0619*
COCCN1CCn2c(nc3cc([N+](=O)[O-])ccc32)C1	-17.8	/	17.6	/
Cc1cccc(Nc2ncccc2C(=O)O)c1C	/	/	/	0.0789
CCOC(=O)c1cnc2ccccc2c1NCCc1ccc(OC)c(OC)c1	/	-2.04	/	/
CC1(C)C2CCC1(CS(=O)(=O)N1CCCc3ccccc31)C(=O)C2 (centres undefined)	-12.4	-3.44*	/	0.0702
O=C1CCC/C=C\C[C@@H](CC(=O)N(CCO)Cc2ccccc2)C(=O)N[C@H](c2ccccc2)CO1	27.1	/	/	/
O=C1NC(=Nc2ccc(O)cc2)S/C1=C/c1ccco1	13.0	-0.0221	6.6	/
CCNS(=O)(=O)c1ccc2c3c(cccc13)C(=O)N2	-2.7	0.0865	/	/
CN(Cc1ccccc1)C(=O)c1ccccc1Br	14.0	-2.83*	7.0	0.0662*
CC(=O)c1ccc(-c2ccc(C(=O)N3CCCc4ccccc43)o2)cc1	2.5	-3.54*	9.2	0.057*
CCOc1ccc(/C=C2\SC(=S)N(C(C(=O)O)c3ccccc3)C2=O)cc1OC (centres undefined)	5.1	/	24.1	/
CCOC(=O)C1=NN(C(=O)Cc2ccccc2)C(O)(C(C)(C)C)C1 (centres undefined)	-2.5	-13.4*	25.3	0.0766
CCc1cccc(NC(=O)c2cc(OC)c(OC)c(OC)c2)c1	9.4	1.35*	2.0	0.0772
COc1cccc(OCCNc2cc(N3CCCCC3)ccc2[N+](=O)[O-])c1	7.7	-0.268	/	/
CCOc1ccc(-n2c(=O)[nH]cc(C(=O)Nc3ccc(OC)c(OC)c3)c2=O)cc1	10.3	-0.209	4.8	/
CCN(CC)S(=O)(=O)c1ccc2[nH]c(=O)c3ccccc3c2c1	8.6	/	/	/
SMILES	Pf gametocyte	ROMK mod	Biofilm kill mix	ROMK hit retest
Cc1ccccc1C(=O)Nc1ccc(-c2nnc(SC(C)C(=O)O)n2C)cc1 (centres undefined)	0.9	/	18.4	0.0789
COc1ccc(CNCCC(c2ccc(F)cc2)c2ccc(OC)cc2)cc1 (centres undefined)	-9.4	-4.16*	11.1	0.0528*
CCOc1ccccc1Nc1nnc(C)c(=O)[nH]1	/	0.0752	/	/
O=c1[nH]c(=O)n(-c2cc(Br)c(O)c(Br)c2)cc1Br	13.2	/	/	/
COc1ccc(C(=O)Cn2nnc(-c3ccccc3NC(=O)C(F)(F)F)n2)cc1	/	1.99*	/	0.0734
CC(=O)Nc1nc(-c2ccc3c(c2)CCN3S(C)(=O)=O)cs1	-19.9	0.0172	23.6	/
O=C(O)C1CCCCC1C(=O)NCCc1ccncc1 (centres undefined)	12.2	2.41*	/	0.0725
COc1cccc(-c2csc(N3CCN(C(=O)C4CCCCC4)CC3)n2)c1	/	/	/	?
CCCCCCNC(=O)N[C@H](C(=O)NCCC[C@H]1CN2C(=NC[C@H]2C)N1CCC(c1ccccc1)c1ccccc1)C(C)O (some centres undefined)	/	/	15.9	0.0611*
ClCC1=Nc2cccc3cccc(c23)N1	/	/	0.7	/
CSc1nnc(-c2ccc(NC(=O)CCc3ccccc3)cc2)n1C	11.6	-0.691	/	/
Cc1ccc(-c2nnn(CC(=O)N(CCN3CCOCC3)C(C(=O)NC(C)(C)C)c3ccc(C)o3)n2)cc1 (centres undefined)	-7.2	0.402	28.4	/
COc1ccc(-c2nc3c4ccccc4ccn3c2CN2CCOCC2)cc1OC	9.8	-0.582	24.3	/
CCCC1=NN2C(=N)/C(=C\c3cc(C)n(Cc4ccccc4)c3C)C(=O)N=C2S1	-0.2	/	18.2	/
O=C(NCc1nnc(SCc2ccc(C(F)(F)F)cc2)n1-c1ccccc1)C12CC3CC(CC(C3)C1)C2	/	-1.55	18.4	/
Cc1cccc(-n2c(C)cc(/C=N/NC(=O)c3cccc([N+](=O)[O-])c3C)c2C)c1	/	-0.0881	/	/
N#CC(C#N)=C1C=CC=CN1/C(=C\c1ccccc1Cl)C(=O)c1ccccc1	3.5	-5.58*	22.6	0.0411*
Cc1nnc2sc(-c3cccc4ccccc34)nn12	-9.6	-5.2*	/	0.0538*
CC(C)NC(=O)CSc1nnc(-c2ccc3ncccc3c2)n1C	-6.3	0.826	25.2	/
CC(NC(=O)/C(C#N)=C/c1cccs1)c1ccccc1 (centres undefined)	5.4	-4.62*	2.1	0.0538*
CC(=O)NNC(=S)Nc1cc(S(=O)(=O)N(C)C)ccc1C	/	0.719	1.9	/
COc1ccc(C(=O)NNC(=O)CSc2nnc(-c3cccnc3)o2)cc1	2.9	0.0881	22.7	/
COc1ccc(-c2[nH]ncc2C=O)cc1OC	/	-0.322	18.0	/
COc1ccc(-n2cc(-c3ccccc3)c3c(NN4CCOCC4)ncnc32)cc1	-9.0	-2.29	10.8	/
COc1ccc(S(=O)(=O)Nc2cccc3c2O[C@H](CN(C)Cc2ccncc2)[C@@H](C)CN([C@H](C)CO)C3=O)cc1	-15.7	/	/	/
SMILES	Pf gametocyte	ROMK mod	Biofilm kill mix	ROMK hit retest
O=Cc1ccccc1-c1cn(CCCOCc2ccccc2)nn1	-10.5	/	/	/
C=CCC(C#N)(c1ccc(OC)c(OC)c1)c1cnccn1 (centres undefined)	-10.8	/	/	/
Cc1ccc(Cl)cc1NC(=O)C1CC1c1ccccc1 (centres undefined)	7.2	/	/	/
CC(NC(=O)N(Cc1ccccc1)Cc1ccc2c(c1)OCO2)(C(F)(F)F)C(F)(F)F	9.9	/	/	/
FC(F)(F)c1cnc(COc2cc(Cl)cc(Cl)c2)c(Cl)c1	8.9	/	9.7	0.0786
CCOc1ccccc1C(=O)NCC(=O)OCC(=O)NCCc1ccc(S(N)(=O)=O)cc1	2.0	-2.78*	/	0.0848
O=C(c1ccccc1Br)N1CCC(c2nc3ccccc3s2)CC1	-16.9	0.61	16.4	/
CC(C)OC(=O)c1c2c(n3ccccc13)C(=O)c1ccccc1C2=O	-7.6	/	14.6	0.0515*
CCOC(=O)C1CCCN(C(=O)c2ccc(Cl)c(S(=O)(=O)N3CCCCCC3)c2)C1 (centres undefined)	19.8	-0.0519	11.5	/
O=C(C[n+]1cccc(CNC(=O)c2ccc(OC(F)F)cc2)c1)Nc1ccccc1Cl	14.8	/	9.6	/
CN(C)/C=C(/C(=O)c1ccc(Cl)cc1Cl)S(=O)(=O)c1ccc(Cl)cc1	4.9	/	/	/
CN1CCN(CCCC(=O)c2ccc(C3CCCC3)cc2)CC1	-3.7	-1.68	20.7	/
Cc1nc2c(C(=O)NCc3ccco3)cnn2c(C)c1Cc1ccc(F)cc1Cl	/	/	/	0.0723
CC(C)C[C@H]1CN=C(Nc2ccccc2)N1CCC(C)c1ccccc1 (some centres undefined)	15.8	/	/	/
Cc1ccc(NC(=O)NCC2CCN(Cc3cccc(Cl)c3)CC2)c(Cl)c1	-11.1	-1.31	15.7	/

Screening results from PubChem.
